ChEMBL document CHEMBL1141529, “Design and synthesis of 3-arylpyrrolidine-2-carboxamide derivatives as melanocortin-4 receptor ligands” (Bioorg Med Chem Lett, 2008)

Assays:
Melanocortin receptor 4 [1] = biological target: T1, Melanocortin receptor 4 (Homo sapiens, UniProt P32245); test: Displacement of [125]NDPMSH from human MC4 receptor expressed in HEK293 cells; assay type: cell-based
Melanocortin receptor 4 [2] = biological target: T1, Melanocortin receptor 4; test: Antagonist activity at MC4 receptor assessed as inhibition of alpha-MSH-stimulated cAMP production; assay type: functional
[3] = Plasma clearance in rat at 5 mg/kg, iv; assay type: ADME, organism-based; parameters: dose 5 mg/kg, route intravenous
Procedure, shortened: (§1)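 Single intravenous injection at 5 mg/kg in rats. Clearance, volume of distribution and half-life are derived from plasma concentrations.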

[4] = Volume of distribution in rat at 5 mg/kg, iv; assay type: ADME, organism-based; parameters: dose 5 mg/kg, route intravenous; conditions: in vivo; procedure, shortened: as §1
[5] = Half life in rat at 5 mg/kg, iv; assay type: ADME, organism-based; parameters: dose 5 mg/kg, route intravenous; conditions: in vivo; procedure, shortened: as §1
Rattus norvegicus = test: AUC in rat at 10 mg/kg, po; assay type: ADME, organism-based, Plasma; parameters: dose 10 mg/kg, route oral; conditions: in vivo
Procedure, shortened: (§2)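 Rats dosed orally at 10 mg/kg. Cmax and AUC are plasma values. Absolute bioavailability is referenced to a separate intravenous 5 mg/kg dose.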

[6] = Absolute bioavailability in rat at 10 mg/kg, po; assay type: ADME, organism-based; conditions: in vivo; procedure, shortened: as §2
[7] = Cmax in rat at 10 mg/kg, po; assay type: ADME, organism-based; parameters: dose 10 mg/kg, route oral; conditions: in vivo; procedure, shortened: as §2
Melanocortin receptor 4 [8] = biological target: T1, Melanocortin receptor 4; test: Agonist activity at MC4 receptor by cAMP assay; assay type: functional

T1 sequence (P32245 whole entry): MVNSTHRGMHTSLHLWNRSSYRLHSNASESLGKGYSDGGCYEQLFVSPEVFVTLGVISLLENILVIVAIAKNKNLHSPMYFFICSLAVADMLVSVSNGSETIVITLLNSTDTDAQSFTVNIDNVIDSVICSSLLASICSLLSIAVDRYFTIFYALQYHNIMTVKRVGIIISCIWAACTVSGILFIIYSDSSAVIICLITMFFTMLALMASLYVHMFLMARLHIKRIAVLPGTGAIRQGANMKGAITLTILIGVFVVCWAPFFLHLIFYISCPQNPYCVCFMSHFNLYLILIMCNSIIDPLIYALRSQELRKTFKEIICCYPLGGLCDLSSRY

SMILES | Ki (Melanocortin receptor 4 [1]) [nM] | further results
CC(C)C[C@H](N)c1cc(Cl)ccc1N1CCN(C(=O)C2NCCC2c2ccc(Cl)cc2)CC1 (some centres undefined) | 96 | 
CC(C)C[C@H](N)c1cc(C(F)(F)F)ccc1N1CCN(C(=O)C2(Cc3ccc(Cl)cc3)COC(=O)N2)CC1 (some centres undefined) | 550 | 
Cc1ccc(N2CCN(C(=O)C3NCCC3c3ccc(Cl)cc3)CC2)c([C@@H](N)C(C)C)c1 (some centres undefined) | 56 | 
CC(C)C[C@H](N)c1cc(Cl)ccc1N1CCN(C(=O)[C@@H]2NCC[C@@H]2c2ccc(Cl)cc2Cl)CC1 |  | IC50 (Melanocortin receptor 4 [2]): 1500 nM
Cc1ccc(N2CCN(C(=O)[C@H]3[C@@H](c4ccc(Cl)cc4)CCN3C(=O)C(C)(C)C)CC2)c([C@@H](N)C(C)C)c1 | 7.2 | 
CC(=O)N1CC[C@H](c2ccc(C(F)(F)F)cc2)[C@@H]1C(=O)N1CCN(c2ccc(C)cc2[C@@H](N)C(C)C)CC1 | 54 | 
COC(=O)N1CC[C@H](c2ccc(Cl)cc2)[C@@H]1C(=O)N1CCN(c2ccc(C)cc2[C@@H](N)C(C)C)CC1 (stereo in doubt; form 1) | 17 | IC50 (Melanocortin receptor 4 [2]): 720 nM
Cc1ccc(N2CCN(C(=O)[C@@H]3[C@@H](c4ccc(Cl)cc4)CCN3C(=O)OC(C)C)CC2)c([C@@H](N)C(C)C)c1 | 68 | 
Cc1ccc(N2CCN(C(=O)[C@H]3[C@@H](c4ccc(Cl)cc4)CCN3S(C)(=O)=O)CC2)c([C@@H](N)C(C)C)c1 | 40 | 
CCC(=O)N1CC[C@H](c2ccc(Cl)cc2)[C@H]1C(=O)N1CCN(c2ccc(C)cc2[C@@H](N)C(C)C)CC1 | 62 | 
Cc1ccc(N2CCN(C(=O)[C@@H]3[C@@H](c4ccc(Cl)cc4)CCN3C(=O)C3CCC3)CC2)c([C@@H](N)C(C)C)c1 | 55 | 
Cc1ccc(N2CCN(C(=O)[C@H]3[C@@H](c4ccc(Cl)cc4)CCN3C(=O)N(C)C)CC2)c([C@@H](N)C(C)C)c1 (stereo in doubt; form 1) | 7.4 | IC50 (Melanocortin receptor 4 [2]): 190 nM
CC(C)C[C@H](N)c1cc(C(F)(F)F)ccc1N1CCN(C(=O)C2NCCC2c2ccc(Cl)cc2)CC1 (some centres undefined) | 98 | 
CC(=O)N1CC[C@@H](c2ccc(Cl)cc2)[C@H]1C(=O)N1CCN(c2ccc(C)cc2[C@@H](N)C(C)C)CC1 | 120 | 
CC(C)C[C@H](N)c1cc(C(F)(F)F)ccc1N1CCN(C(=O)C2NC(=O)CC2c2ccc(Cl)cc2)CC1 (some centres undefined) | 340 | 
CC(=O)N1CC[C@H](c2ccc(C)cc2)[C@@H]1C(=O)N1CCN(c2ccc(C)cc2[C@@H](N)C(C)C)CC1 | 97 | 
Cc1ccc(N2CCN(C(=O)[C@H]3[C@@H](c4ccc(Cl)cc4)CCN3C(C)C)CC2)c([C@@H](N)C(C)C)c1 | 110 | 
Cc1ccc(N2CCN(C(=O)[C@H]3[C@@H](c4ccc(Cl)cc4)CCN3C(=O)N(C)C)CC2)c([C@@H](N)C(C)C)c1 (stereo in doubt; form 2) | 6.5 | IC50 (Melanocortin receptor 4 [2]): 93 nM; clearance [3]: 20 mL/min/kg; Vd [4]: 17.2 L/kg; half-life [5]: 4.3 h; AUC (Rattus norvegicus): 533 ng·h/mL; bioavailability [6]: 7.2%; Cmax [7]: 35 ng/mL
COC(=O)N1CC[C@@H](c2ccc(Cl)cc2)[C@H]1C(=O)N1CCN(c2ccc(C)cc2[C@@H](N)C(C)C)CC1 | 53 | 
CCOC(=O)N1CC[C@H](c2ccc(Cl)cc2)[C@@H]1C(=O)N1CCN(c2ccc(F)cc2[C@@H](N)C(C)C)CC1 | 74 | 
CCCC(=O)N1CC[C@H](c2ccc(Cl)cc2)[C@H]1C(=O)N1CCN(c2ccc(C)cc2[C@@H](N)C(C)C)CC1 | 52 | 
CC(=O)N1CC[C@H](c2ccc(F)cc2)[C@@H]1C(=O)N1CCN(c2ccc(C)cc2[C@@H](N)C(C)C)CC1 | 330 | 
COC(=O)N1CC[C@H](c2ccc(Cl)cc2)[C@@H]1C(=O)N1CCN(c2ccc(C)cc2[C@@H](N)C(C)C)CC1 (stereo in doubt; form 2) | 18 | 
CCOC(=O)N1CC[C@H](c2ccc(Cl)cc2)[C@@H]1C(=O)N1CCN(c2ccc(C)cc2[C@@H](N)C(C)C)CC1 (stereo in doubt; form 1) | 16 | IC50 (Melanocortin receptor 4 [2]): 640 nM

SMILES | Ki (Melanocortin receptor 4 [1]) [nM] | further results
CCOC(=O)N1CC[C@@H](c2ccc(Cl)cc2)[C@H]1C(=O)N1CCN(c2ccc(C)cc2[C@@H](N)C(C)C)CC1 | 130 | 
CCOC(=O)N1CC[C@H](c2ccc(Cl)cc2)[C@@H]1C(=O)N1CCN(c2ccccc2[C@@H](N)C(C)C)CC1 | 94 | 
CC(=O)N1CC[C@H](c2ccc(Cl)cc2)[C@@H]1C(=O)N1CCN(c2ccc(C)cc2[C@@H](N)C(C)C)CC1 (stereo in doubt; form 2) | 11 | IC50 (Melanocortin receptor 4 [2]): 520 nM
CCOC(=O)N1CC[C@H](c2ccc(Cl)cc2)[C@H]1C(=O)N1CCN(c2ccc(C)cc2[C@@H](N)C(C)C)CC1 | 42 | 
CC(=O)N1CC[C@@H](c2ccc(Cl)cc2)[C@@H]1C(=O)N1CCN(c2ccc(C)cc2[C@@H](N)C(C)C)CC1 | 180 | 
CC(=O)N1CC[C@H](c2ccc(Cl)cc2)[C@H]1C(=O)N1CCN(c2ccc(C)cc2[C@@H](N)C(C)C)CC1 | 78 | 
COc1ccc([C@H]2CCN(C(C)=O)[C@H]2C(=O)N2CCN(c3ccc(C)cc3[C@@H](N)C(C)C)CC2)cc1 | 45 | 
COC(=O)N1CC[C@H](c2ccc(Cl)cc2)[C@H]1C(=O)N1CCN(c2ccc(C)cc2[C@@H](N)C(C)C)CC1 | 59 | 
Cc1ccc(N2CCN(C(=O)[C@@H]3[C@H](c4ccc(Cl)cc4)CCN3C(=O)N(C)C)CC2)c([C@@H](N)C(C)C)c1 | 190 | 
CC(C)C[C@H](N)c1cc(Cl)ccc1N1CCN(C(=O)C2NCCC2c2ccc(Cl)cc2Cl)CC1 (some centres undefined) | 190 | 
Cc1ccc(N2CCN(C(=O)[C@@H]3[C@@H](c4ccc(Cl)cc4)CCN3C(=O)C(C)(C)C)CC2)c([C@@H](N)C(C)C)c1 | 79 | 
Cc1ccc(N2CCN(C(=O)[C@H]3[C@@H](c4ccc(Cl)cc4)CCN3C(=O)[C@H]3Cc4ccccc4CN3)CC2)c([C@@H](N)C(C)C)c1 | 1.1 | EC50 (Melanocortin receptor 4 [8]): 3500 nM; Emax (Melanocortin receptor 4 [8]): 44%
Cc1ccc(N2CCN(C(=O)[C@@H]3NCC[C@@H]3c3ccc(Cl)cc3)CC2)c([C@@H](N)C(C)C)c1 | 52 | IC50 (Melanocortin receptor 4 [2]): 310 nM
CC(=O)N1CC[C@H](c2ccc(Cl)cc2)[C@@H]1C(=O)N1CCN(c2ccc(C)cc2[C@@H](N)C(C)C)CC1 (stereo in doubt; form 1) | 24 | 
Cc1ccc(N2CCN(C(=O)[C@H]3[C@@H](c4ccc(Cl)cc4)CCN3C(=O)OC(C)C)CC2)c([C@@H](N)C(C)C)c1 | 12 | 
CC(C)[C@H](N)c1cccc(F)c1N1CCN(C(=O)[C@@H]2NCC[C@@H]2c2ccc(Cl)cc2)CC1 |  | IC50 (Melanocortin receptor 4 [2]): 960 nM
CC(C)[C@H](N)c1cccc(F)c1N1CCN(C(=O)C2NCCC2c2ccc(Cl)cc2)CC1 (some centres undefined) | 110 | 
Cc1ccc(N2CCN(C(=O)[C@@H]3[C@@H](c4ccc(Cl)cc4)CCN3C(=O)[C@H]3Cc4ccccc4CN3)CC2)c([C@@H](N)C(C)C)c1 | 92 | EC50 (Melanocortin receptor 4 [8]): 15000 nM; Emax (Melanocortin receptor 4 [8]): 21%
CC(=O)N1CC[C@H](c2ccccc2)[C@@H]1C(=O)N1CCN(c2ccc(C)cc2[C@@H](N)C(C)C)CC1 | 1800 | 
CCOC(=O)N1CC[C@H](c2ccc(Cl)cc2)[C@@H]1C(=O)N1CCN(c2ccc(Cl)cc2[C@@H](N)C(C)C)CC1 | 18 | 
Cc1ccc(N2CCN(C(=O)[C@H]3[C@@H](c4ccc(Cl)cc4)CCN3C)CC2)c([C@@H](N)C(C)C)c1 | 160 | 
CC(C)[C@H](N)c1cccc(F)c1N1CCN(C(=O)C2NCCC2c2ccc(Cl)cc2Cl)CC1 (some centres undefined) | 560 | 
CC(C)C[C@H](N)c1cc(C(F)(F)F)ccc1N1CCN(C(=O)[C@@H]2NCC[C@@H]2c2ccc(Cl)cc2)CC1 |  | IC50 (Melanocortin receptor 4 [2]): 2400 nM
CCOC(=O)N1CC[C@H](c2ccc(Cl)cc2)[C@@H]1C(=O)N1CCN(c2ccc(C)cc2[C@@H](N)C(C)C)CC1 (stereo in doubt; form 2) | 11 | 
